ChEMBL document CHEMBL1123658, “1-(2-pyridinyl)piperazine derivatives with antianaphylactic, antibronchospastic, and mast cell stabilizing activities” (J Med Chem, 1987)

What was measured:
[1] = In vivo toxic effect was determined in mouse after oral administration with 10% aqueous acacia gum; value ranges from 0.67-1.21; format: toxicity, organism-based
Summary of the method: (§1)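 Female albino mice, 20-30 g. Compound given orally as solution or suspension in 10% aqueous acacia gum, 10 animals per dose. Deaths recorded over 7 days.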

[2] = test system: Cavia porcellus; test: Antibronchospatic activity determined by histamine stimulated bronchospasm inhibition in guinea pigs after(i.v.) administration; format: functional, Bronchiole
Summary of the method: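 Guinea pigs, Konzett–Rössler preparation. Bronchospasm was induced with histamine. Compound was given iv (1 mL/kg) 1 min before the agonist, dissolved in saline or saline with slight excess HCl or CH3SO3H (pH 3.5–4). Three doses were tested in duplicate, chosen to give 20–90% inhibition. ID75 was read graphically from log dose–response curves.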

[3] = In vivo toxic effect was determined in mouse after intraperitoneal administration with 10% aqueous acacia gum; value ranges from 0.40-1.72; format: toxicity, organism-based; details: ip
Summary of the method: (§2)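 Female albino mice (20-30 g), 10 animals per dose, dosed intraperitoneally with compound in solution or suspension; compounds tested as salts unless noted. Mortality was recorded over 7 days.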

[4] = In vivo toxic effect was determined in mouse after intraperitoneal administration with 10% aqueous acacia gum; value ranges from 1.73-3.04; format: toxicity, organism-based; details: ip; summary of the method: as §2
[5] = test system: Rattus norvegicus; test: Inhibition of mast cell degranulation was assessed in female albino rats at a dose of 29 umol/kg iv; format: functional
[6] = test system: Rattus norvegicus; test: Rat PCA Test(50% inhibition of spot areas)in the female albino rats after oral administration in 10% aqueous acacia gum; format: functional; details: read-out: ID50 (the source's name)
Summary of the method: (§3)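 Female rats (200-250 g) were passively sensitized by ventral intradermal anti-egg-albumin antiserum. This was raised in rats by intramuscular 1% egg albumin plus ip H. pertussis vaccine, with serum taken at 12 days. After 24 h, groups of 10 were dosed orally with compound or vehicle (10 mL/kg). At 60 min, iv challenge used 0.3% egg albumin with 1% Evans blue. Blued areas were measured after 30 min.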

[7] = In vivo toxicity in mouse after oral administration with 10% aqueous acacia gum; format: organism-based; summary of the method: as §1
[8] = test system: Rattus norvegicus; test: Rat PCA Test(50% inhibition of spot areas)in the female albino rats after (ip) administration in 10% aqueous acacia gum; value ranges from 57-105; format: functional; details: read-out: ID50 (the source's name)
Summary of the method: (§4)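 Female albino rats (200–250 g) received intradermal ventral injections of rat anti-egg-albumin antiserum; donors were raised with egg albumin im plus H. pertussis ip, and serum was taken at 12 days. 24 h later, compound was given ip in 10% acacia gum (10 mL/kg), 10 rats/group. Challenge 30 min later was iv 0.3% egg albumin plus 1% Evans blue. Blued areas were measured 30 min after challenge.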

[9] = test system: Mus musculus; test: In vivo toxic effect was determined in mouse after intraperitoneal administration with 10% aqueous acacia gum; NA means poorly absorbed; format: toxicity, organism-based; details: ip; summary of the method: as §2
[10] = test system: Rattus norvegicus; test: Rat PCA Test(50% inhibition of spot areas)in the female albino rats after (ip) administration in 10% aqueous acacia gum; value ranges from 20-94; format: functional; details: read-out: ID50 (the source's name); summary of the method: as §4
[11] = In vivo toxic effect was determined in mouse after oral administration with 10% aqueous acacia gum; value ranges from 1.35-1.88; format: toxicity, organism-based; summary of the method: as §1
[12] = test system: Rattus norvegicus; test: Rat PCA Test(50% inhibition of spot areas)in the female albino rats after (ip) administration in 10% aqueous acacia gum; value ranges from 22-195; format: functional; details: read-out: ID50 (the source's name); summary of the method: as §4
[13] = In vivo toxic effect was determined in mouse after intraperitoneal administration with 10% aqueous acacia gum; value ranges from 0.72-1.40; format: toxicity, organism-based; details: ip; summary of the method: as §2
[14] = In vivo toxic effect was determined in mouse after intraperitoneal administration with 10% aqueous acacia gum; value ranges from 0.72-1.13; format: toxicity, organism-based; details: ip; summary of the method: as §2
[15] = test system: Rattus norvegicus; test: Rat PCA Test(50% inhibition of spot areas)in the female albino rats after (ip) administration in 10% aqueous acacia gum;Value ranges from (81-186); format: functional; details: read-out: ID50 (the source's name)
Summary of the method: (§5)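 Antiserum came from female rats given 1% egg albumin in 0.9% NaCl intramuscularly plus Haemophilus pertussis vaccine (2 × 10^10 organisms) intraperitoneally, and was collected 12 days later. Recipient rats (200-250 g) got it intradermally at a ventral site. After 24 h, groups of 10 received vehicle or compound ip. At 30 min they were challenged iv with 0.3% egg albumin plus 1% Evans blue. Blued skin areas were measured 30 min later.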

[16] = In vivo toxic effect was determined in mouse after intraperitoneal administration with 10% aqueous acacia gum; value ranges from 0.63-1.05; format: toxicity, organism-based; details: ip; summary of the method: as §2
[17] = test system: Rattus norvegicus; test: Rat PCA Test(50% inhibition of spot areas)in the female albino rats after ip administration in 10% aqueous acacia gum; format: functional; details: read-out: ID50 (the source's name); summary of the method: as §5
[18] = In vivo toxic effect was determined in mouse after oral administration with 10% aqueous acacia gum; value ranges from 1.79-2.41; format: toxicity, organism-based; summary of the method: as §1
[19] = test system: Rattus norvegicus; test: Inhibition of mast cell degranulation was assessed in female albino rats at a dose of 61 umol/kg iv; format: functional
[20] = In vivo toxic effect was determined in mouse after intraperitoneal administration with 10% aqueous acacia gum; value ranges from 0.96-10.62; format: toxicity, organism-based; details: ip; summary of the method: as §2
[21] = test system: Rattus norvegicus; test: Inhibition of mast cell degranulation was assessed in female albino rats at a dose of 28 umol/kg iv; format: functional
[22] = test system: Rattus norvegicus; test: Rat PCA Test(50% inhibition of spot areas)in the female albino rats after oral administration in 10% aqueous acacia gum; value ranges from 30-108; format: functional; details: read-out: ID50 (the source's name); summary of the method: as §3
[23] = test system: Rattus norvegicus; test: Rat PCA Test(50% inhibition of spot areas)in the female albino rats after (ip) administration in 10% aqueous acacia gum; value ranges from 141-206; format: functional; details: read-out: ID50 (the source's name); summary of the method: as §4
[24] = In vivo toxic effect was determined in mouse after oral administration with 10% aqueous acacia gum; value ranges from 0.50-0.68; format: toxicity, organism-based
[25] = test system: Rattus norvegicus; test: Rat PCA Test(50% inhibition of spot areas)in the female albino rats after oral administration in 10% aqueous acacia gum; value ranges from 1.7-2.4; format: functional; details: read-out: ID50 (the source's name); summary of the method: as §3
[26] = In vivo toxic effect was determined in mouse after intraperitoneal administration with 10% aqueous acacia gum; value ranges from 0.29-0.42; format: toxicity, organism-based; details: ip; summary of the method: as §2
[27] = test system: Rattus norvegicus; test: Inhibition of mast cell degranulation was assessed in female albino rats at a dose of 2 umol/kg iv; format: functional

## Cl.Cl.O=C(CCN1CCN(c2ccccn2)CC1)Nc1ccc([N+](=O)[O-])cc1
[1]
  LD50: 810 µmol/kg
[2]
  ID75: 0.94 µM/kg
[3]
  LD50: 470 µmol/kg

## CC(=O)c1ccccc1NC(=O)CCN1CCN(c2ccccn2)CC1.Cl.Cl
[4]
  LD50: 2300 µmol/kg
[5]
  inhibition in vivo at 29 µmol/kg: 0%
[2]
  ID75: 0.89 µM/kg
[6]
  ED50: > 230 µmol/kg
[7]
  LD50: > 6910 µmol/kg
[8]
  ED50: 77 µmol/kg

## Br.CC(=O)c1ccc(NC(=O)CCN2CCN(c3ccc(Br)cn3)CC2)cc1
[6]
  ED50: > 230 µmol/kg
[9]
  LD50: Not Active
[7]
  LD50: > 7000 µmol/kg
[10]
  ED50: 43 µmol/kg

## Cc1ccccc1NC(=O)CCN1CCN(c2ccccn2)CC1
[2]
  ID75: 0.47 µM/kg
[11]
  LD50: 1580 µmol/kg
[6]
  ED50: > 96 µmol/kg
[12]
  ED50: 65 µmol/kg
[13]
  LD50: 1010 µmol/kg

## Cc1cccc(C)c1NC(=O)CN1CCN(c2ccccn2)CC1
[14]
  LD50: 900 µmol/kg
[2]
  ID75: >24 µM/kg
[15]
  ED50: 123 µmol/kg

## Cc1c(C)c(C(=O)NCCN2CCN(c3ccccn3)CC2)c(C)c(C)c1N
[2]
  ID75: 8.39 µM/kg
[16]
  LD50: 710 µmol/kg
[17]
  ED50: > 236 µmol/kg

## Nc1ccccc1NC(=O)CCN1CCN(c2ccccn2)CC1
[18]
  LD50: 2080 µmol/kg
[19]
  inhibition in vivo at 61 µmol/kg: 26%
[20]
  LD50: 3200 µmol/kg

## CSc1ccc(NC(=O)CCN2CCN(c3ccccn3)CC2)cc1
[21]
  inhibition in vivo at 28 µmol/kg: 50%
[22]
  ED50: 57 µmol/kg
[23]
  ED50: 171 µmol/kg
[2]
  ID75: 0.17 µM/kg
[9]
  LD50: Not Active
[7]
  LD50: > 8400 µmol/kg

## CN1CCC(=C2c3ccccc3CC(=O)c3sccc32)CC1 [KETOTIFEN]
[24]
  LD50: 580 µmol/kg
[25]
  ED50: 2 µmol/kg
[2]
  ID75: 0.0015 µM/kg
[26]
  LD50: 350 µmol/kg
[27]
  inhibition in vivo at 2 µmol/kg: 22%
